NPY-Y1 antag = NPY-Y1 (human) receptor antagonism; hit rate 1% among 200,000; AID 1040; inhibition, % at 3.6 µM; HEK293-CNG Y1 cells, membrane potential fluorescence; NPY at EC95, then isoproterenol;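 active means inhibition above the campaign mean inhibition of all tested compounds plus 3 SD, cut at about 20% in these data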
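Material: HEK293 cells with Y1 receptor plus CNG channel; times: compound incubation 1 h at room temperature, readout 45 min post-stimulation; signal: fluorescence, membrane potential probe; read-out basis: fluorescence ratio normalized to % inhibition between controls; benchmarks: full-block control isoproterenol-only wells, zero-block control NPY plus isoproterenol wells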
NPY-Y2 antag = blocks the human neuropeptide Y Y2 receptor; NPY-Y2 expressing cells, antagonist mode; inhibition, % at 2.7 µM; hit rate 0.99% among 140,000; in the data active means inhibition above about 17%
Target sequence (P49146 whole entry, looked up): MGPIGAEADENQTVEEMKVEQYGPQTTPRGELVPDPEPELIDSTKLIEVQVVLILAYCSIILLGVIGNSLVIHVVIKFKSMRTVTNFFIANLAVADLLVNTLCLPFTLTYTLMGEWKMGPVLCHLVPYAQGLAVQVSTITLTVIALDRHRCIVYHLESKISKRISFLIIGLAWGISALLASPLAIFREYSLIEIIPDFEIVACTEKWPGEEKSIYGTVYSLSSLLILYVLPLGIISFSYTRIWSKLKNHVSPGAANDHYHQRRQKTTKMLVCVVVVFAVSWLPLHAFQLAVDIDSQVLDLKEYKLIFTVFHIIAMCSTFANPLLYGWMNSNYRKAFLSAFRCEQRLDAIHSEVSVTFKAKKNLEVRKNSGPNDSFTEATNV
PGE2 EP2 inh = EP2 receptor (human) inhibition. AID 1422. inhibition, % at 25 µM. hit rate 0.52% among 260,000. C6 glioma cells expressing human EP2, cAMP TR-FRET; cells stimulated with saturating PGE2. P43116;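 active means percent inhibition above 40 after rounding to a whole number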;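 further: rat C6 glioma host cells with rolipram phosphodiesterase inhibitor present; the protocol text gives 20 µM as final concentration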
Target sequence (P43116 whole entry, looked up): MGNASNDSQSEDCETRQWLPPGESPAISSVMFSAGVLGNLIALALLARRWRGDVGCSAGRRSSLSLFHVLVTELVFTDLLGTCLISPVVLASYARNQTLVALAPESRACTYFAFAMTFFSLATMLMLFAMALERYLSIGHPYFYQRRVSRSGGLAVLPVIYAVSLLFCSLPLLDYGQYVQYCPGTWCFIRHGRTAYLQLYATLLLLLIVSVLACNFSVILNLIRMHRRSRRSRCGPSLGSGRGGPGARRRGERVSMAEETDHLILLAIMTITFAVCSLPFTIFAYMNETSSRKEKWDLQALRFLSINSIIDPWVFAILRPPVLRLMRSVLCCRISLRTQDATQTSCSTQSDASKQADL
NPY-Y1 PAM-ag = potentiators or agonists of human neuropeptide Y receptor Y1; P25929; NPY-Y1 expressing cells, potentiator/agonist activation; activation, % at 3.6 µM; hit rate 0.37% among 220,000; AID 1304; in the data active means activation above about 33%, passing the limit was not always enough;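 further: cells stimulated with NPY at EC10 then isoproterenol at EC100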
NPY-Y2 PAM-ag = potentiators or agonists of human neuropeptide Y receptor Y2; P49146; cells expressing NPY-Y2, potentiator/agonist read-out; activation, % at 3.6 µM; hit rate 0.45% among 220,000; in the data active means activation above about 27%;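 further: cells stimulated with NPY near EC25 plus isoproterenol at EC100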
EP2 mod = modulates human prostaglandin E2 receptor EP2 signaling; P43116; EP2-expressing cells, cAMP HTRF FRET, PGE2 co-stimulation; induction, % at 25 µM; AID 940; hit rate 0.83% among 260,000;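 active means compounds whose cAMP rise, as percent of the full-agonist control response, exceeds 60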;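 further: rat C6 glioma line stably carrying human EP2 under a CMV promoter; the protocol text gives 20 µM as final concentration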
Numbers stand for hits; ! = a repeat was not active. Only some compounds are listed: those with a hit (about 2.8% of all), similar ones and a draw of the others.

What do the screens show for `CCOC(=O)c1c(-c2cccs2)csc1N`?
NPY-Y1 antag: inactive; PGE2 EP2 inh: inactive; NPY-Y1 PAM-ag: inactive; NPY-Y2 PAM-ag: inactive; EP2 mod: inactive

What do the screens show for `O=C(NC1CCCCCC1)c1cc2nc(-c3ccco3)cc(C(F)(F)F)n2n1`?
PGE2 EP2 inh: inactive; EP2 mod: inactive

How did CC(C)NC(=O)CN1N=C(c2ccc(F)cc2)Cn2c(cc3sccc32)C1=O do in these assays?
EP2 mod: inactive

What do the screens show for `CCOC(=O)c1c(-c2ccc(OCC)cc2)csc1NC(C)=O`?
PGE2 EP2 inh: inactive; EP2 mod: 64.3

How did CCc1nnc(NC(=O)CSc2nnc(C3CCCCC3)n2CC)s1 do in these assays?
PGE2 EP2 inh: inactive; EP2 mod: inactive

What do the screens show for `COc1ccccc1-n1c(=O)c(C#N)c(-c2ccc([N+](=O)[O-])cc2)c2cc(C(=O)c3ccccc3O)cnc21`?
PGE2 EP2 inh: inactive; NPY-Y1 PAM-ag: 73; NPY-Y2 PAM-ag: 49; EP2 mod: inactive

Results for COC(=O)c1cc2ccsc2n1Cc1nc(-c2cccc(Cl)c2)oc1C ?
NPY-Y1 antag: inactive; NPY-Y2 antag: inactive; PGE2 EP2 inh: inactive; NPY-Y1 PAM-ag: inactive; NPY-Y2 PAM-ag: inactive; EP2 mod: 61

Results for Cn1c(NC(=O)c2cccnc2)nc2ccccc21 ?
NPY-Y1 antag: inactive; NPY-Y2 antag: inactive; PGE2 EP2 inh: 51.5; NPY-Y1 PAM-ag: inactive; NPY-Y2 PAM-ag: inactive; EP2 mod: inactive

Results for CCCc1nc(SCC(=O)Nc2nc(C)c(C)s2)c2ccccc2n1 ?
PGE2 EP2 inh: inactive; EP2 mod: 63.5

What do the screens show for `C=CCNC(=O)CN1CCC(O)(c2cccnc2)CC1`?
EP2 mod: inactive

Results for CSc1nc(-c2ccco2)nn1S(=O)(=O)c1ccccc1 ?
NPY-Y1 antag: 24; NPY-Y2 antag: inactive; NPY-Y1 PAM-ag: inactive; NPY-Y2 PAM-ag: inactive; EP2 mod: inactive

Results for CC1CC(C)(C)N(C(=O)Cn2nc(-c3ccco3)cc(N)c2=O)c2ccccc21 (centres undefined) ?
PGE2 EP2 inh: inactive; EP2 mod: inactive

Results for CCOC(=O)c1c(C)n(C)c2ccc(O)c(CN(C)C)c12 ?
NPY-Y1 antag: inactive; NPY-Y2 antag: inactive; PGE2 EP2 inh: inactive; NPY-Y1 PAM-ag: 75; NPY-Y2 PAM-ag: 70; EP2 mod: inactive

How did Cc1cc2ccccc2n2c(=O)n(CCNC(=O)CN(C)C(=O)c3ccco3)nc12 do in these assays?
PGE2 EP2 inh: inactive; EP2 mod: inactive

How did CCc1nn(CC(=O)NCCc2cccc(F)c2)c(=O)c2cc3ccsc3n12 do in these assays?
EP2 mod: inactive

How did O=C(O)c1cc2c(cc1S(=O)(=O)O)[C@@H]1[C@@H]([C@H]3[C@H]2[C@]2(Cl)C(Cl)=C(Cl)[C@@]3(Cl)C2(Cl)Cl)[C@]2(Cl)C(Cl)=C(Cl)[C@@]1(Cl)C2(Cl)Cl do in these assays?
PGE2 EP2 inh: 44.8; EP2 mod: 73.3

How did O=C(O)CCN1C(=O)CSC1=O do in these assays?
PGE2 EP2 inh: inactive; EP2 mod: inactive

What do the screens show for `O=C(c1ccco1)N1CCN(C(=O)N2c3ccccc3Sc3ccccc32)CC1`?
NPY-Y1 antag: inactive; NPY-Y2 antag: inactive; PGE2 EP2 inh: inactive; NPY-Y1 PAM-ag: inactive; NPY-Y2 PAM-ag: inactive; EP2 mod: inactive

Results for CCOc1ccccc1NC(=O)CN1CCC(n2nnc3cc(C)ccc32)CC1 ?
PGE2 EP2 inh: inactive; EP2 mod: inactive

What do the screens show for `Cc1cc2c(cc3c(=O)n(CC(N)=O)nc(C)n32)s1`?
PGE2 EP2 inh: inactive; EP2 mod: inactive

How did O=C(Cn1c(-c2cccs2)cc2cccnc21)N1CCC(O)CC1 do in these assays?
PGE2 EP2 inh: inactive; EP2 mod: inactive

Results for O=C(NCCC1=CCCCC1)C(c1ccccc1)c1ccccc1 ?
NPY-Y1 antag: 27.7; NPY-Y2 antag: inactive; PGE2 EP2 inh: inactive; NPY-Y1 PAM-ag: inactive; NPY-Y2 PAM-ag: inactive; EP2 mod: inactive

Results for O=c1c2ccccc2nc(-c2cccs2)n1-c1cccc2ccccc12 ?
NPY-Y1 antag: inactive; NPY-Y2 antag: inactive; PGE2 EP2 inh: inactive; NPY-Y1 PAM-ag: inactive; NPY-Y2 PAM-ag: inactive; EP2 mod: 62.4

What do the screens show for `CCCCCCCc1nc2c(=O)n(C)c3ccccc3c2o1`?
NPY-Y1 antag: inactive; NPY-Y2 antag: inactive; PGE2 EP2 inh: inactive; NPY-Y1 PAM-ag: inactive; NPY-Y2 PAM-ag: inactive; EP2 mod: 69.7

Results for COc1ccc(OC)c(-c2cc(C(=O)O)c3cc4ccccc4cc3n2)c1 ?
PGE2 EP2 inh: 55; EP2 mod: inactive

How did COc1ccc(NS(=O)(=O)c2ccc(OC)c(OC)c2)cc1OC do in these assays?
NPY-Y1 antag: inactive; NPY-Y2 antag: inactive; PGE2 EP2 inh: inactive; NPY-Y1 PAM-ag: inactive; NPY-Y2 PAM-ag: inactive; EP2 mod: inactive

How did COc1ccc(-c2cc(-c3cc(F)ccc3O)[nH]n2)cc1OC do in these assays?
NPY-Y1 antag: inactive; NPY-Y2 antag: inactive; PGE2 EP2 inh: 66.4; NPY-Y1 PAM-ag: inactive; NPY-Y2 PAM-ag: inactive; EP2 mod: inactive

How did Cc1cc2cc(CN(Cc3ccco3)Cc3nnnn3C3CCCCC3)c(=O)[nH]c2cc1C do in these assays?
PGE2 EP2 inh: inactive; EP2 mod: inactive

How did CCc1ccc2[nH]c(=O)c(CN(CCN(C)C)C(=O)Nc3ccccc3Cl)cc2c1 do in these assays?
PGE2 EP2 inh: inactive; EP2 mod: inactive

What do the screens show for `CCOC(=O)c1c(N)sc(N)c1C(=O)OCC`?
NPY-Y1 antag: inactive; NPY-Y2 antag: inactive; PGE2 EP2 inh: inactive; NPY-Y1 PAM-ag: inactive; NPY-Y2 PAM-ag: inactive; EP2 mod: inactive

Results for COc1ccc(NC(=O)CSc2nnc3c(n2)[nH]c2c(OC)ccc(Cl)c23)cc1 ?
PGE2 EP2 inh: inactive; EP2 mod: inactive

Results for S=c1nc(SCc2ccccc2)[nH]c2ccccc12 ?
NPY-Y1 antag: inactive; PGE2 EP2 inh: inactive; NPY-Y1 PAM-ag: inactive; NPY-Y2 PAM-ag: inactive; EP2 mod: inactive

How did CCc1cc2cc3c(cc2nc1SCC(=O)NCc1ccccc1)OCO3 do in these assays?
PGE2 EP2 inh: inactive; EP2 mod: 81

What do the screens show for `O=C1Nc2ccccc2C1=Nc1ccc(S(=O)(=O)Nc2nccs2)cc1`?
PGE2 EP2 inh: 46!; NPY-Y1 PAM-ag: inactive; NPY-Y2 PAM-ag: inactive; EP2 mod: inactive

What do the screens show for `Nc1nonc1C(=O)NCCNCc1c(OCc2ccccc2F)ccc2ccccc12`?
NPY-Y1 antag: 34; NPY-Y2 antag: 50; PGE2 EP2 inh: inactive; NPY-Y1 PAM-ag: inactive; NPY-Y2 PAM-ag: inactive; EP2 mod: inactive

High-throughput results (PubChem BioAssay)
